Converted amounts (≈) assume the structure as drawn. The source made the active and inactive calls. No cut-off for these calls is given here.
Assays:
[1] = tested on: Klebsiella pneumoniae; test: Antibacterial activity against Klebsiella pneumoniae HK11750/08 clinical isolate after 48 hrs by microdilution assay; type: functional; settings: HK11750/08, 48 h
[2] = tested on: Nakaseomyces glabratus; test: Antifungal activity against Candida glabrata 20/I clinical isolate up to 1 mM after 24 to 48 hrs by microdilution assay; type: functional, organism-based
How it was run: (§1)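 Fungal microdilution following modified CLSI M27-A3/M38-A2, in RPMI 1640 with L-glutamine and 0.165 M MOPS at pH 7.0, with DMSO no more than 2% final. Compounds were 2-fold serially diluted from 2000 to 0.488 µmol/l. The inoculum was 5×10^3 cfu/ml. Incubation was at 35 °C, read visually at 24/48 h (T. mentagrophytes at 72/120 h). MIC was IC80 for yeasts and IC50 for filamentous fungi, determined twice in duplicate.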

[3] = tested on: Klebsiella pneumoniae; test: Antibacterial activity against Klebsiella pneumoniae HK14368/08 clinical isolate after 48 hrs by microdilution assay; type: functional; settings: HK14368/08, 48 h
[4] = tested on: Staphylococcus aureus; test: Antibacterial activity against methicillin-resistant Staphylococcus aureus HK5996/08 clinical isolate after 24 hrs by microdilution assay; type: functional; settings: HK5996/08, 24 h
[5] = tested on: HL-60; test: Induction of apoptosis in human HL60 cells assessed as caspase 3/7 activity after 24 hrs by caspase-glo luminescent assay; type: cell-based; settings: HL-60, 24 h
How it was run: (§2)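 Cells were seeded at 500 per well in their growth media and exposed to 12 concentrations from 40 µM to 1 nM, delivered from DMSO, in triplicate. After 24 h, caspase-3/7 activity was read by Caspase-Glo luminescence. Data were normalized and ED50 was fitted by variable-slope nonlinear regression.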

[6] = tested on: Escherichia coli; test: Antibacterial activity against Escherichia coli ATCC 8739 after 48 hrs by microdilution assay; type: functional; settings: ATCC 8739, 48 h
How it was run: (§3)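 Broth microdilution in Mueller-Hinton medium buffered to pH 7.4 (±0.2), with DMSO as diluent at no more than 2% final. Compounds were tested as 2-fold serial dilutions from 2000 to 0.488 µmol/l. The inoculum was 0.5 McFarland (1.5×10^8 cfu/ml). Plates were held at 37 °C and read visually at 24 and 48 h. MIC was taken as 95% growth inhibition versus control, determined twice in duplicate.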

[7] = tested on: Escherichia coli; test: Antibacterial activity against Escherichia coli ATCC 8739 after 24 hrs by microdilution assay; type: functional; settings: ATCC 8739, 24 h; how it was run: as §3
[8] = tested on: PC-3; test: Induction of apoptosis in human PC3 cells assessed as caspase 3/7 activity after 24 hrs by caspase-glo luminescent assay; type: cell-based; settings: PC-3, 24 h; how it was run: as §2
[9] = tested on: Staphylococcus epidermidis; test: Antibacterial activity against Staphylococcus epidermidis HK6966/08 clinical isolate after 24 hrs by microdilution assay; type: functional; settings: HK6966/08, 24 h
[10] = tested on: Aspergillus fumigatus; test: Antifungal activity against Aspergillus fumigatus 231 up to 1 mM after 24 to 48 hrs by microdilution assay; type: functional, organism-based; how it was run: as §1
[11] = tested on: HepG2; test: Cytotoxicity against human HepG2 cells assessed as reduction in cell viability after 48 hrs by ATPlite-based luminescent assay; settings: HepG2, 48 h
How it was run: (§4)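 Cells were grown […] with 10% FBS, glutamax, NEAA and pen/strep at 37 °C, 5% CO2. Media were DMEM for RPE-1, HepG2 and BJ (BJ plus 10 ng/ml bFGF), F-12K for PC3, and IMDM for K562/HL-60. Cells were seeded at 500 per well and dosed from DMSO at 12 concentrations, 40 µM to 1 nM, in triplicate. After 48 h, intracellular ATP was read by luminescence. ED50 was obtained by variable-slope nonlinear regression.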

[12] = tested on: Klebsiella pneumoniae; test: Antibacterial activity against Klebsiella pneumoniae HK14368/08 clinical isolate after 24 hrs by microdilution assay; type: functional; settings: HK14368/08, 24 h
[13] = tested on: Staphylococcus aureus; test: Antibacterial activity against Staphylococcus aureus ATCC 6538 after 48 hrs by microdilution assay; type: functional; settings: ATCC 6538, 48 h
[14] = tested on: Staphylococcus epidermidis; test: Antibacterial activity against Staphylococcus epidermidis HK6966/08 clinical isolate after 48 hrs by microdilution assay; type: functional; settings: HK6966/08, 48 h
[15] = tested on: HepG2; test: Induction of apoptosis in human HepG2 cells assessed as caspase 3/7 activity after 24 hrs by caspase-glo luminescent assay; type: cell-based; settings: HepG2, 24 h; how it was run: as §2
[16] = tested on: PC-3; test: Cytotoxicity against human PC3 cells assessed as reduction in cell viability after 48 hrs by ATPlite-based luminescent assay; settings: PC-3, 48 h; how it was run: as §4
[17] = tested on: Candida albicans; test: Antifungal activity against Candida albicans ATCC 44859 up to 1 mM after 24 to 48 hrs by microdilution assay; type: functional, organism-based; how it was run: as §1
[18] = tested on: Candida parapsilosis; test: Antifungal activity against Candida parapsilosis ATCC 22019 up to 1 mM after 24 to 48 hrs by microdilution assay; type: functional, organism-based; how it was run: as §1
[19] = tested on: Pichia kudriavzevii; test: Antifungal activity against Candida krusei ATCC 6258 up to 1 mM after 24 to 48 hrs by microdilution assay; type: functional, organism-based; how it was run: as §1
[20] = tested on: TERT-RPE1; test: Cytotoxicity against human RPE1 cells assessed as reduction in cell viability after 48 hrs by ATPlite-based luminescent assay; settings: RPE-1, 48 h; how it was run: as §4
[21] = tested on: Candida tropicalis; test: Antifungal activity against Candida tropicalis 156 clinical isolate up to 1 mM after 24 to 48 hrs by microdilution assay; type: functional, organism-based; how it was run: as §1
[22] = tested on: K562; test: Induction of apoptosis in human K562 cells assessed as caspase 3/7 activity after 24 hrs by caspase-glo luminescent assay; type: cell-based; settings: K562, 24 h; how it was run: as §2
[23] = tested on: Enterococcus sp.; test: Antibacterial activity against Enterococcus sp. HK14365/08 clinical isolate after 48 hrs by microdilution assay; type: functional; settings: HK14365/08, 48 h
[24] = tested on: Klebsiella pneumoniae; test: Antibacterial activity against Klebsiella pneumoniae HK11750/08 clinical isolate after 24 hrs by microdilution assay; type: functional; settings: HK11750/08, 24 h
[25] = tested on: BJ; test: Cytotoxicity against human BJ cells assessed as reduction in cell viability after 48 hrs by ATPlite-based luminescent assay; how it was run: as §4
[26] = tested on: Enterococcus sp.; test: Antibacterial activity against Enterococcus sp. HK14365/08 clinical isolate after 24 hrs by microdilution assay; type: functional; settings: HK14365/08, 24 h
[27] = tested on: Trichosporon asahii; test: Antifungal activity against Trichosporon asahii 1188 clinical isolate up to 1 mM after 24 to 48 hrs by microdilution assay; type: functional, organism-based; how it was run: as §1
[28] = tested on: HL-60; test: Cytotoxicity against human HL60 cells assessed as reduction in cell viability after 48 hrs by ATPlite-based luminescent assay; settings: HL-60, 48 h; how it was run: as §4
[29] = tested on: Candida albicans; test: Antifungal activity against Candida albicans ATCC 90028 up to 1 mM after 24 to 48 hrs by microdilution assay; type: functional, organism-based; how it was run: as §1
[30] = tested on: Pichia kudriavzevii; test: Antifungal activity against Candida krusei E28 clinical isolate up to 1 mM after 24 to 48 hrs by microdilution assay; type: functional, organism-based; how it was run: as §1
[31] = tested on: Lichtheimia corymbifera; test: Antifungal activity against Absidia corymbifera 272 up to 1 mM after 24 to 48 hrs by microdilution assay; type: functional, organism-based; how it was run: as §1
[32] = tested on: Pseudomonas aeruginosa; test: Antibacterial activity against Pseudomonas aeruginosa ATCC 9027 after 48 hrs by microdilution assay; type: functional; settings: ATCC 9027, 48 h; how it was run: as §3
[33] = tested on: Clavispora lusitaniae; test: Antifungal activity against Candida lusitaniae 2446/I clinical isolate up to 1 mM after 24 to 48 hrs by microdilution assay; type: functional, organism-based; how it was run: as §1
[34] = tested on: Pseudomonas aeruginosa; test: Antibacterial activity against Pseudomonas aeruginosa ATCC 9027 after 24 hrs by microdilution assay; type: functional; settings: ATCC 9027, 24 h; how it was run: as §3
[35] = tested on: K562; test: Cytotoxicity against human K562 cells assessed as reduction in cell viability after 48 hrs by ATPlite-based luminescent assay; settings: K562, 48 h; how it was run: as §4
[36] = tested on: Trichophyton mentagrophytes; test: Antifungal activity against Trichophyton mentagrophytes 445 up to 1 mM after 72 to 120 hrs by microdilution assay; type: functional, organism-based; how it was run: as §1
[37] = tested on: TERT-RPE1; test: Induction of apoptosis in human RPE1 cells assessed as caspase 3/7 activity after 24 hrs by caspase-glo luminescent assay; type: cell-based; settings: RPE-1, 24 h; how it was run: as §2
[38] = tested on: Staphylococcus aureus; test: Antibacterial activity against methicillin-resistant Staphylococcus aureus HK5996/08 clinical isolate after 48 hrs by microdilution assay; type: functional; settings: HK5996/08, 48 h
[39] = tested on: Staphylococcus aureus; test: Antibacterial activity against Staphylococcus aureus ATCC 6538 after 24 hrs by microdilution assay; type: functional; settings: ATCC 6538, 24 h
[40] = tested on: MCF7; test: Cytotoxicity against human MCF7 cells assessed as reduction in cell viability after 48 hrs by ATPlite-based luminescent assay; settings: MCF7, 48 h

## Cc1ccc(C2=C(c3ccc(Br)cc3)C(=O)OC2CO)cc1 (stereo not given)
[1]
  MIC95: > 500 µM
[2]
  Activity: inactive
[3]
  MIC95: > 500 µM
[4]
  MIC95: 62.5 µM (≈ 22.5 µg/mL)
[5]
  IC50: > 40 µM
[6]
  MIC95: > 500 µM
[7]
  MIC95: > 500 µM
[8]
  IC50: > 40 µM
[9]
  MIC95: 62.5 µM (≈ 22.5 µg/mL)
[10]
  Activity: inactive
[11]
  IC50: > 40 µM
[12]
  MIC95: > 500 µM
[13]
  MIC95: 15.6 µM (≈ 5.61 µg/mL)
[14]
  MIC95: 62.5 µM (≈ 22.5 µg/mL)
[15]
  IC50: > 40 µM
[16]
  IC50: > 40 µM
[17]
  Activity: inactive
[18]
  Activity: inactive
[19]
  Activity: inactive
[20]
  IC50: > 40 µM
[21]
  Activity: inactive
[22]
  IC50: 46.7 µM
[23]
  MIC95: > 500 µM
[24]
  MIC95: > 500 µM
[25]
  IC50: > 40 µM
[26]
  MIC95: 500 µM (≈ 180 µg/mL)
[27]
  Activity: inactive
[28]
  IC50: 21.3 µM
[29]
  Activity: inactive
[30]
  Activity: inactive
[31]
  Activity: inactive
[32]
  MIC95: > 500 µM
[33]
  Activity: inactive
[34]
  MIC95: > 500 µM
[35]
  IC50: 31.4 µM
[36]
  Activity: inactive
[37]
  IC50: > 40 µM
[38]
  MIC95: 62.5 µM (≈ 22.5 µg/mL)
[39]
  MIC95: 15.6 µM (≈ 5.61 µg/mL)
[40]
  IC50: > 40 µM

## Cc1ccc(C2=C(c3ccc(Br)cc3)C(=O)OC2(CO)CO)cc1
[1]
  MIC95: > 500 µM
[2]
  Activity: inactive
[3]
  MIC95: > 500 µM
[4]
  MIC95: 250 µM (≈ 97.3 µg/mL)
[5]
  IC50: > 40 µM
[6]
  MIC95: > 500 µM
[7]
  MIC95: > 500 µM
[8]
  IC50: > 40 µM
[9]
  MIC95: 62.5 µM (≈ 24.3 µg/mL)
[10]
  Activity: inactive
[11]
  IC50: > 40 µM
[12]
  MIC95: > 500 µM
[13]
  MIC95: 3.9 µM (≈ 1.52 µg/mL)
[14]
  MIC95: 500 µM (≈ 195 µg/mL)
[15]
  IC50: > 40 µM
[16]
  IC50: > 40 µM
[17]
  Activity: inactive
[18]
  Activity: inactive
[19]
  Activity: inactive
[20]
  IC50: > 40 µM
[21]
  Activity: inactive
[22]
  IC50: > 40 µM
[23]
  MIC95: > 500 µM
[24]
  MIC95: > 500 µM
[25]
  IC50: > 40 µM
[26]
  MIC95: 500 µM (≈ 195 µg/mL)
[27]
  Activity: inactive
[28]
  IC50: > 40 µM
[29]
  Activity: inactive
[30]
  Activity: inactive
[31]
  Activity: inactive
[32]
  MIC95: > 500 µM
[33]
  Activity: inactive
[34]
  MIC95: > 500 µM
[35]
  IC50: > 40 µM
[36]
  Activity: inactive
[37]
  IC50: > 40 µM
[38]
  MIC95: 500 µM (≈ 195 µg/mL)
[39]
  MIC95: 0.98 µM (≈ 0.381 µg/mL)
[40]
  IC50: > 40 µM

— ChEMBL document CHEMBL4251593, “Nontoxic combretafuranone analogues with high in vitro antibacterial activity” (Eur J Med Chem, 2018)
